Assay outcomes from PubChem.
Compounds with a hit are over-represented: about 1.3% of the library has one in this group of screens.
TMEM16A inh: TMEM16A chloride channel inhibitors, primary screen, cell-based, HTS; Anoctamin-1 (Mus musculus), Q8BHY3; HEK293 TMEM16A/YFP iodide influx fluorescence, ionomycin; normalized B-score (activity score, 25-100; higher = stronger inhibition) at 10 µM; 310,000 tested, 1.2% active;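 active = ratio plate-corrected score three or more library SD toward inhibition, starting fluorescence score within five deviations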;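 also: score derived from kinetic fluorescence span divided by baseline fluorescence per well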
Target sequence (Q8BHY3 whole entry, looked up): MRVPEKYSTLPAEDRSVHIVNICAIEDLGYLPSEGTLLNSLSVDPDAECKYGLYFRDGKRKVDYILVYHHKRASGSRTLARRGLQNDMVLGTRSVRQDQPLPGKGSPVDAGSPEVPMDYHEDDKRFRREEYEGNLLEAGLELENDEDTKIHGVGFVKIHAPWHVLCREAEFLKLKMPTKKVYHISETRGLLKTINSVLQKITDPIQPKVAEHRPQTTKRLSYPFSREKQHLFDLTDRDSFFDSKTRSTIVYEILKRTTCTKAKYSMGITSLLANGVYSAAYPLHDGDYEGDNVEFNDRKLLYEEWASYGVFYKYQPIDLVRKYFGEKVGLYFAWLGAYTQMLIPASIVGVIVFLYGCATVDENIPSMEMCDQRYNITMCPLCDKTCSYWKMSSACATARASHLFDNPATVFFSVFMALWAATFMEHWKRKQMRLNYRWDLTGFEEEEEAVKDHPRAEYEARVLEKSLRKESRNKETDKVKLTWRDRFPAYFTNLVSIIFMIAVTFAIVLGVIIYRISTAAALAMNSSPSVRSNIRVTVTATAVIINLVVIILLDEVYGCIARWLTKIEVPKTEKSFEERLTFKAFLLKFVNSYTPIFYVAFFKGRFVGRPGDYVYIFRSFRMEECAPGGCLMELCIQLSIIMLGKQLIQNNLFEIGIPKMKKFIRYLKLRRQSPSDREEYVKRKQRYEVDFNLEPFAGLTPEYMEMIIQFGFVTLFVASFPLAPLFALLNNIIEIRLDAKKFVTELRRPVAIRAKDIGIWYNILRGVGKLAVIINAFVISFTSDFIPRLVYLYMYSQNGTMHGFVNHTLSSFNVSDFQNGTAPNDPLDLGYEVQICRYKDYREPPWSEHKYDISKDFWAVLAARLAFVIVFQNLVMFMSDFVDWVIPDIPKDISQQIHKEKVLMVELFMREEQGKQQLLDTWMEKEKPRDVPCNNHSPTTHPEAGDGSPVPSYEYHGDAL
MT1-MMP act inh: blockers of MT1-MMP proenzyme processing, primary screen, HT1080 RFP-PRO-GFP cells, GFP/RFP fluorescence. Matrix metalloproteinase-14 (Homo sapiens), P50281. GFP/RFP ratio fluorescence, overnight; percent of plate control window, DMSO zero. GFP/RFP ratio change, % at 20 µM. 360,000 tested, 0.061% active;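 active = GFP/RFP ratio change of at least 30% with cell ATP level not reduced by more than half and red fluorescence within 50% of control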
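Test system: HT1080 cells expressing an RFP-PRO-GFP fluorescent reporter construct / Compound dosing: single-point 20 µM compound, 1% DMSO / Schedule: cells overnight before dosing, compound overnight, 37 °C, 5% CO2 / Evaluation: GFP/RFP fluorescence ratio / Control set: DMSO and RFP-L50D-GFP cell wells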
TMEM16A act: TMEM16A chloride channel activators or potentiators, primary screen, cell-based, HTS. 340,000 tested, 0.3% active. Anoctamin-1 (Mus musculus), Q8BHY3. HEK293 TMEM16A/YFP-H148Q/I152L, iodide quench fluorescence; hits give low values. B-score at 10 µM. AID 623877, 2012;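 active = fluorescence-ratio B-score plate-corrected deviation score at least 3 library SD below zero, with starting fluorescence score within 5 deviations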;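 also: channel opened by trigger with iodide after compound preincubation; score built on the fluorescence ratio of max minus min over baseline; more negative score means more quench and so TMEM16A activation or potentiation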
DAGLB inh: DAGLB lipase inhibitors, primary screen, biochemical, fluorescence, HTS. HEK293T DAGLB membrane lysate, EnzChek fluorogenic substrate. 340,000 tested, 0.059% active. inhibition, % at 5.17 µM; in the data active = inhibition above about 34%;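 also: 0% = enzyme with vehicle and 100% = wells lacking enzyme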
An asterisk follows results filed as active; i = inactive; . = not tested or not shown.

SMILES | TMEM16A inh | MT1-MMP act inh | TMEM16A act | DAGLB inh
COc1cc(C2CC(=O)c3c([nH]c(C(=O)OCCOC(C)C)c3C)C2)cc(OC)c1OC (stereo not given) | 100* | 14 | i | 0
CC/C(=N\NC(=O)c1ccc2c(c1)OCO2)C12CC3CC(CC(C3)C1)C2 | i | -3 | -6.1* | -1
CCc1ccc(Nc2n[n+](-c3ccccc3)c(-c3ccc(OCc4ccccc4)cc3)s2)cc1 | 100* | 6 | i | -3
Cc1ccc(NCC(O)C(O)C(O)CO)cc1C (stereo not given) | i | -1 | i | -4
S=C(NCC1CCCO1)N1CCN(c2ccccc2)CC1 (stereo not given) | i | 3 | i | -6
COC(=O)c1sc(-c2ccc(C(C)(C)C)cc2)cc1NC(=O)c1ccccc1C(=O)O | 100* | 2 | i | 9
O=C(CSc1ncnc2sc3c(c12)CCCC3)c1ccccc1 | i | -4 | -5* | -4
O=C(O)C1OCC2(CO1)COC(C(=O)O)OC2 (stereo not given) | . | 3 | i | -1
CN(CC(=O)Nc1ccc(Cl)c(C(F)(F)F)c1)C(=O)c1ccccc1SCC(=O)N1CCCC1 | . | 3 | i | -4
C[C@H](CO)N1C[C@H](C)[C@@H](CN(C)C(=O)C2CCCCC2)OCc2cn(nn2)CCCC1=O | . | 3 | . | -1
O=C(Cc1ccc(Br)cc1)NCCc1ccc(F)cc1 | i | 3 | i | -9
C=C(C)COc1ccc(-c2[nH]ncc2Oc2ccccc2OCC)c(O)c1 | 100* | -3 | i | 1
C#CCN1CCc2onc(-c3ccc(Br)cc3)c2C1=O | . | 2 | . | .
C[C@H]1COC(=O)[C@H](Cc2ccc(F)cc2)C/C=C\C[C@@H](CC(=O)N(CCO)Cc2ccccc2)C(=O)N1 | . | 4 | i | -4
O=S1(=O)C=C[C@@H](COCc2ccccc2)N1Cc1ccc(Br)cc1 | . | 2 | . | .
CS(=O)(=O)c1sc(C#N)c2c1C(=O)CC(c1ccccc1)C2 (stereo not given) | i | -16 | -11* | -13
Cc1ccc(C)c(OCCC(=O)OCc2csc(CC(=O)Nc3ccccc3C)n2)c1 | . | -2 | i | -3
COc1ccc(-c2n[nH]c(C(F)(F)F)c2-c2cc3ccccc3o2)c(O)c1 | 100* | 1 | i | 1
NCc1csc(NC(=O)Nc2cccc(C(F)(F)F)c2)n1 | . | -6 | . | .
Cc1ccccc1OCC(O)CN(CCO)Cc1ccccc1 (stereo not given) | i | 5 | -38* | -1
COc1ccc(CCNS(=O)(=O)c2ccc(-n3cnnn3)c(OC)c2)cc1OC | i | 0 | -31* | -3
CCOP(=O)(OCC)c1ccc2c(c1)C(=O)c1ccccc1CC2 | . | -3 | i | 3
Cc1ccccc1Cn1c(C)c(C(=O)NCCC#N)sc1=O | . | 4 | . | .
CC(C)(C)CC(C)(C)c1ccc(OCCOCC[N+](C)(C)Cc2ccccc2)cc1 | 25* | -21 | i | 6
O=c1c2ccccc2nc(COc2ccccc2)n1/N=C/c1cc([N+](=O)[O-])ccc1O | 100* | -1 | i | 7
SMILES | TMEM16A inh | MT1-MMP act inh | TMEM16A act | DAGLB inh
N#Cc1ccccc1S(=O)(=O)N1CCN(C(=O)CCc2ccccc2)CC1 | . | -3 | i | -3
Nc1c(-c2ccccc2)nc(Cl)nc1-c1ccccc1 | i | 0 | i | -5
Cc1cccc(NC(=O)CN2C(=O)S/C(=C\c3ccc(O)c([N+](=O)[O-])c3)C2=O)c1 | i | 8 | i | 27
O=c1c2ccccc2ncn1CCCOc1ccccc1[N+](=O)[O-] | 25* | -3 | i | -2
COc1ccc(S(=O)(=O)N2CCOC2CNC(=O)C(=O)NCCCn2ccnc2)cc1OC (stereo not given) | i | 1 | -15* | 1
S=C1NC2(CCCCC2)NN1c1ccccc1 | i | -3 | -5* | -2
CCC(C)c1ccc2oc(-c3ccc(NC(=O)Cn4cnc5c(=O)n(C)c(=O)n(C)c54)cc3)nc2c1 (stereo not given) | i | 6 | i | 2
O=C(CN1C(=O)NC(c2ccc(F)cc2)C1=O)NC1CCCCC1 (stereo not given) | . | 0 | i | 0
CCOC(=O)Cn1nnnc1CN(Cc1ccccc1)Cc1cc2cc(CC)ccc2[nH]c1=O | 25* | -6 | i | 3
